Data set [1] can be described thus: Toxicity in mouse HN9.10 cells expressing human KOR assessed as cell viability at 1 mM after 24 hrs by XTT assay. The format is cell-based. The conditions noted are these: read-out: Activity.
Data set [2] in a line: Half life in rat plasma by RP-HPLC analysis. Type of data set: ADME, cell-free. In short, it runs like this:
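Stock at 50 mg/mL diluted 5-fold into heparinized rat plasma at 37 °C. Aliquots taken at 1, 2, 4, 6, 12 and 24 h were quenched with EtOH (ACN for one analogue) and centrifuged.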

A further data set concerns the target Mu-type opioid receptor (Homo sapiens, UniProt P35372). The experiment in a line: Displacement of [3H]diprenorphine from human MOR expressed in mouse NG108-15 cell membranes incubated for 2 hrs by liquid scintillation counting based radioligand competition assay. The settings on record: for Ki: ng108-15.
Data set [3] addresses Delta-type opioid receptor (Homo sapiens, UniProt P41143). The experiment in a line: Displacement of [3H]deltorphin-II from human DOR expressed in CHO cell membranes incubated for 2 hrs by liquid scintillation counting based radioligand competition assay. In short, it runs like this: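 Crude membranes from transfected cells, 50 µg protein, in 50 mM Tris-HCl pH 7.4 with bacitracin 50 µg/mL, captopril 10 µM, PMSF 100 µM and BSA 5 mg/mL. Ten concentrations (10−4–10−13 M) were run against 500 pM [3H]deltorphin II for 2 h at rt with shaking. Nonspecific binding was taken with 10 µM naloxone. Filtered on PEI-soaked GF/B, washed in cold saline, scintillation counted.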

The species entered for data set [4] is Mus musculus. The experiment in a line: Antinociceptive activity in ICR mouse assessed as elevation in tail withdrawal latency at 1 ug, it measured after 30 mins by tail flick test. Type of data set: functional, organism-based. The settings on record: dose 1.0 µg.
For data set [5], the species on record is Mus musculus. The experiment in a line: Antinociceptive activity in ICR mouse assessed as elevation in tail withdrawal latency at 0.1 ug, it measured after 30 mins by tail flick test. Type of data set: functional, organism-based. The settings on record: dose 0.1 µg.
For data set [6], the species on record is Mus musculus. The experiment in a line: Antinociceptive activity in ICR mouse assessed as elevation in tail withdrawal latency at 10 ug, it measured after 30 mins by tail flick test. The settings on record: dose 10.0 µg. Type of data set: functional, organism-based.
The test system of data set [7] is Mus musculus. The experiment in a line: Inhibition of KOR selective agonist FE200665-induced antinociceptive activity in ICR mouse assessed as effect on tail withdrawal latency at 10 ug, it dosed 15 mins before FE200665 dosing and measured at 24 hrs by tail flick test. Type of data set: functional, organism-based. The settings on record: dose 10.0 µg. In short, it runs like this:
(§1)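 Adult male ICR mice given vehicle (MPH2O) or compound by lumbar puncture, 10 µg in 5 µL, n = 6/treatment, at t = −15 min. At t = 0 they received FE200665, 10 µg in 5 µL by lumbar puncture. Tail flick from 52 °C water retested up to 9 times over 24 h, 10.0 s cutoff. % antinociception = 100×(test−baseline)/(cutoff−baseline). Nonparametric two-way ANOVA with Bonferroni post hoc.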

The test system of data set [8] is Mus musculus. The experiment in a line: Inhibition of KOR selective agonist FE200665-induced antinociceptive activity in ICR mouse assessed as effect on tail withdrawal latency at 10 ug, it dosed 15 mins before FE200665 dosing and measured up to 24 hrs by tail flick test. Type of data set: functional, organism-based. The conditions noted are these: dose 10.0 µg, time hrs <=24. In short, it runs like this: as §1

Data set [9] has as its target T1, Kappa-type opioid receptor (Homo sapiens, UniProt P41145). The experiment in a line: Agonist activity at human KOR expressed in CHO cell membranes at 10 uM incubated for 1 hr by liquid scintillation counting based [35S]GTP-gamma-S assay. The settings on record: Cell membrane. In short, it runs like this: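 Frozen KOR-CHO cell pellets are homogenized and spun at 20 000g. 15 µg of membrane protein is incubated with test compound or vehicle and 0.1 nM [35S]GTPγS in 50 mM Tris-HCl pH 7.4 with 100 mM NaCl, 5 mM MgCl2, 1 mM EDTA and 40 µM GDP, for 1 h at 30 °C. Filtration and scintillation counting follow, and the result is expressed as % of U50,488 stimulation.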

The species named for another data set is Cavia porcellus. The experiment in a line: Agonist activity at OPRK in isolated Hartley guinea pig ileum/longitudinal muscle with myenteric plexus assessed as inhibition of electrically stimulated muscle contraction at 1 uM relative to control. The format is tissue-based. In short, it runs like this: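 Male Hartley guinea pig LMMP strips under 1 g tension in oxygenated Krebs bicarbonate buffer, 37 °C, field-stimulated at 0.1 Hz, 0.4 ms, supramaximal voltage. Compound tested at 1 µM. Activity given as percent of agonist response relative to the mean signal over the 3 min before drug. Tissue integrity checked first with a PL-017 dose-response curve.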

The target of data set [10] is T1, Kappa-type opioid receptor. The experiment in a line: Antagonist activity at human KOR expressed in CHO cell membranes assessed as reduction in U50,488 induced response incubated for 1 hr by liquid scintillation counting based [35S]GTP-gamma-S assay. The arrangement: species or system Cell membrane.
Data set [11] concerns the target T1, Kappa-type opioid receptor. The experiment in a line: Antagonist activity at human KOR expressed in CHO cell membranes assessed as reduction in U50,488 induced response incubated for 1 hr by liquid scintillation counting based [35S]GTP-gamma-S assay relative to naloxone. The settings on record: Cell membrane. In short, it runs like this: (§2)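 The assay uses KOR-CHO membranes (15 µg protein) with 0.1 nM [35S]GTPγS and 40 µM GDP, for 1 h at 30 °C, in the presence of 100 nM U50,488 as agonist. Bound label is counted after filtration. Data are normalized to 100 nM U50,488 (100%) and fit to a three-parameter inhibition curve. Imax is given relative to naloxone.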

For data set [12], the target named is T1, Kappa-type opioid receptor. The experiment in a line: Antagonist activity at human KOR expressed in CHO cell membranes assessed as reduction in U50,488 induced response at 10 uM incubated for 1 hr by liquid scintillation counting based [35S]GTP-gamma-S assay relative to naloxone. The conditions noted are these: Cell membrane. In short, it runs like this:
as §2

For data set [13], the system named is Mus musculus. The experiment in a line: Inhibition of KOR selective agonist FE200665-induced antinociceptive activity in ICR mouse assessed as effect on tail withdrawal latency at 10 ug, it dosed 15 mins before FE200665 dosing and measured at 15 mins by tail flick test. The format is functional, organism-based. The conditions noted are these: dose 10.0 µg, time 30.0 min. In short, it runs like this:
as §1

For data set [14], the system named is Mus musculus. The experiment in a line: Inhibition of KOR selective agonist FE200665-induced antinociceptive activity in ICR mouse assessed as effect on tail withdrawal latency at 10 ug, it dosed 15 mins before FE200665 dosing and measured up to 45 mins by tail flick test. Type of data set: functional, organism-based. The settings on record: dose 10.0 µg, time min <=45. In short, it runs like this: as §1

Data set [15] deals with Mus musculus. The experiment in a line: Inhibition of KOR selective agonist FE200665-induced antinociceptive activity in ICR mouse assessed as effect on tail withdrawal latency at 10 ug, it dosed 15 mins before FE200665 dosing and measured after 45 mins by tail flick test. The format is functional, organism-based. The settings on record: dose 10.0 µg, time 60.0 min. In short, it runs like this:
as §1

pKi: −log10 of the molar value. Activity calls are given as the source filed them. Where a SMILES comes first, the peptide text is derived from it. [ ]: non-standard residue; d: D form. The star is where a group is joined. X1 = Cc1cc(O)cc(C)c1C[C@H](C)C(=O)*; Orn = NCCC[C@H](N)C(=O)O Bounds are passed on as bounds.

T1 sequence (P41145 whole entry): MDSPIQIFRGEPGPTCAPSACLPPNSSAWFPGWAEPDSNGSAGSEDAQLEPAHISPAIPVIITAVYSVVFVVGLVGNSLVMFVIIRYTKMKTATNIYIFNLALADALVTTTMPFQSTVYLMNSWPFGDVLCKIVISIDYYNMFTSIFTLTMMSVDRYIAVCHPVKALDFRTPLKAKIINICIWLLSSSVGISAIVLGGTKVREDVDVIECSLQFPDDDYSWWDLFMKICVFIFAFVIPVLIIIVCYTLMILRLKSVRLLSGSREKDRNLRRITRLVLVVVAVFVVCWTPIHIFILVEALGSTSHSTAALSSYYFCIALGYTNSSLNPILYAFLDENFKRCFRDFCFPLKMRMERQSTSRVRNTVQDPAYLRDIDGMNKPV
Sequence of Mu-type opioid receptor (P35372 whole entry): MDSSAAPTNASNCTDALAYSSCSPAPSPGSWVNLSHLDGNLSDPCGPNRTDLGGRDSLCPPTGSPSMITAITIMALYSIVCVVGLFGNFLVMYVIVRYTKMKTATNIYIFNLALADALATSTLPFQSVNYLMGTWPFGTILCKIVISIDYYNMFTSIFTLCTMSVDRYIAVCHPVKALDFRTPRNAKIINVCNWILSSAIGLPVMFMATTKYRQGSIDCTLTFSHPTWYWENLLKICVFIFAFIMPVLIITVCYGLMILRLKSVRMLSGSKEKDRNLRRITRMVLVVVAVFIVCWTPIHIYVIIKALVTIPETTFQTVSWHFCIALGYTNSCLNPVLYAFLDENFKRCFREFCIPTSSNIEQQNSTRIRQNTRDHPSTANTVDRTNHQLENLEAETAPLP
Sequence of Delta-type opioid receptor (P41143 whole entry): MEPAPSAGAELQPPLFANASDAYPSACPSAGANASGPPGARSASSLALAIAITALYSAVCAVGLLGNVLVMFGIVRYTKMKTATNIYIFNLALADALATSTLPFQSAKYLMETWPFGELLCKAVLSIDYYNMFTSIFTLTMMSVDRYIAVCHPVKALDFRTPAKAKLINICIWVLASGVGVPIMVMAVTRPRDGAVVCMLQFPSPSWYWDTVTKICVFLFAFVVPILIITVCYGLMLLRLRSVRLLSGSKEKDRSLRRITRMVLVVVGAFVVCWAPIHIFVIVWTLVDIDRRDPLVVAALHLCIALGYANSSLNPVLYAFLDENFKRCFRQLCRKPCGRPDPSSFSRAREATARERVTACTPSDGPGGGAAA

Turning to `CC[C@H](C)[C@H](NC(=O)[C@H](CCCN=C(N)N)NC(=O)[C@H](CCCN=C(N)N)NC(=O)[C@H](CC(C)C)NC(=O)[C@H](Cc1ccccc1)NC(=O)CNC(=O)CNC(=O)[C@@H](N)Cc1ccc(O)cc1)C(=O)N[C@@H](CCCN=C(N)N)C(=O)N1CCC[C@H]1C(=O)N[C@@H](CCCCN)C(N)=O`, in [1], the viability at 24 h, 1000 µM worked out at 100%.
Turning to `CC(=O)N[C@@H](Cc1ccc(O)cc1)C(=O)NCC(=O)NCC(=O)N[C@@H](Cc1ccccc1)C(=O)N[C@@H](CC(C)C)C(=O)N[C@@H](CCCNC(=N)N)C(=O)N[C@H](C)C(=O)N[C@@H](CCCNC(=N)N)C(=O)N1CCC[C@@H]1C(=O)N[C@@H](CCCCN)C(N)=O` (Ac-YGGFLR[dA]R[dP]K-NH2), the half-life in [2] is 350 h. The Ki result at Mu-type opioid receptor is “Not Active”.
For the compound `CC(=O)N[C@@H](Cc1ccc(O)cc1)C(=O)NCC(=O)N1CCC[C@H]1C(=O)N[C@@H](Cc1ccccc1)C(=O)N[C@@H](CC(C)C)C(=O)N[C@@H](CCCNC(=N)N)C(=O)N[C@H](C)C(=O)N[C@@H](CCCNC(=N)N)C(=O)N1CCC[C@H]1C(=O)N[C@@H](CCCCN)C(N)=O` (Ac-YGPFLR[dA]RPK-NH2), the Ki result at Mu-type opioid receptor was “Not Active”.
For the compound `CC(=O)N[C@@H](Cc1ccc(O)cc1)C(=O)NCC(=O)N1CCC[C@H]1C(=O)N[C@@H](Cc1ccccc1)C(=O)N[C@@H](CC(C)C)C(=O)N[C@@H](CCCNC(=N)N)C(=O)N[C@H](C)C(=O)N[C@@H](CCCNC(=N)N)C(=O)N1CCC[C@@H]1C(=O)N[C@@H](CCCCN)C(N)=O` (Ac-YGPFLR[dA]R[dP]K-NH2), the Ki entry at Mu-type opioid receptor is recorded as “Not Active”.
For the compound `CC(=O)N[C@@H](Cc1ccc(O)cc1)C(=O)NCC(=O)N1CCC[C@H]1C(=O)N[C@@H](Cc1ccccc1)C(=O)N[C@@H](CC(C)C)C(=O)N[C@@H](CCCN)C(=O)N[C@H](C)C(=O)N[C@@H](CCCNC(=N)N)C(=O)N1CCC[C@H]1C(=O)N[C@@H](CCCCN)C(N)=O` (Ac-YGPFL[Orn][dA]RPK-NH2), the Ki result at Mu-type opioid receptor is given as “Not Active”. Further, the pKi in data set [3] is under 5.00.
With `CC[C@H](C)[C@H](NC(=O)[C@H](CCCNC(=N)N)NC(=O)[C@H](CC(C)C)NC(=O)[C@H](Cc1ccccc1)NC(=O)CNC(=O)CNC(=O)[C@@H](C)Cc1c(C)cc(O)cc1C)C(=O)N[C@@H](CCCNC(=N)N)C(N)=O` (X1-GGFLRIR-NH2), the outcome in the data set filed under Mus musculus [4], in the data set listed under Mus musculus [5], in the data set filed under Mus musculus [6] and with Mus musculus [7] was inactive. Also, the result in the data set with Mus musculus [8] was Active.
On to `CC[C@H](C)[C@H](NC(=O)[C@H](CCCNC(=N)N)NC(=O)[C@H](CC(C)C)NC(=O)[C@H](Cc1ccccc1)NC(=O)CNC(=O)CNC(=O)[C@@H](C)Cc1c(C)cc(O)cc1C)C(=O)N[C@@H](CCCNC(=N)N)C(=O)N1CCC[C@H]1C(=O)N[C@@H](CCCCN)C(N)=O` (X1-GGFLRIRPK-NH2), for which the result in data set [9] was inactive. Also, in the data set listed under Cavia porcellus, the inhibition is 0%. The viability at 24 h, 1000 µM in data set [1] worked out at 100%.
Take `CC[C@H](C)[C@H](NC(=O)[C@H](CCCNC(=N)N)NC(=O)[C@H](CC(C)C)NC(=O)[C@H](Cc1ccccc1)NC(=O)CNC(=O)CNC(=O)[C@@H](C)Cc1c(C)cc(O)cc1C)C(=O)N[C@@H](CCCNC(=N)N)C(=O)N1CCC[C@H]1C(=O)N[C@@H](CCCCN)C(=O)O` (X1-GGFLRIRPK-OH): the outcome in data set [9] was inactive. Moreover, the inhibition in the data set filed under Cavia porcellus amounted to 8.7%.
Ac-YGGFLRIRPK-NH2: the outcome in data set [9] was inactive. The inhibition in the data set filed under Cavia porcellus stood at 0%.
As for Ac-YGPFLRIRPK-NH2, on Mu-type opioid receptor, the Ki result is “Not Active”. In addition, the pKi in data set [3] is under 5.00.
On to H-YGGFLRIRPK-NH2, for which the result in data set [9] (filed as agonist) was Active. Besides, in [10], the IC50 entry was “Not Active”. For the same compound, the Imax result in data set [11] is “inactive”. Besides, the viability at 24 h, 1000 µM in [1] was 100%.
As for H-YGGFLRIRPK-OH, the outcome in data set [9] (filed as agonist) was Active. Also, the IC50 entry in data set [10] is “Not Active”. In data set [11], the Imax result was “inactive”. Further, in [1], the viability at 24 h, 1000 µM amounted to 100%.
For H-YGGFLRIRPKLK-OH, the result in [9] (filed as agonist) was Active. In addition, the IC50 entry in data set [10] is listed as “Not Active”. Further, the Imax result in data set [11] was “inactive”.
Compound H-YGPFLRIR-NH2 showed a half-life in data set [2] of 2.1 h. At Mu-type opioid receptor, the Ki entry is “Not Active”. Further, the Imax in [12] stood at 29%.
With H-YGPFLRIRPK-NH2, the outcome in the data set filed under Mus musculus [4], in the data set on Mus musculus [13], in the data set listed under Mus musculus [6] and in the data set on Mus musculus [14] was Active. This compound gave a half-life in data set [2] of 1.4 h. Moreover, the pKi on Mu-type opioid receptor (read-out: Ki) is under 5.00. The Imax in data set [12] was found to be 38%. Further, in [1], the viability at 24 h, 1000 µM came to 100%. Also, the outcome with Mus musculus [15] was inactive.

The values above are taken from ChEMBL document CHEMBL4715797, “Structure-Activity Relationships of [des-Arg]Dynorphin A Analogues at the κ Opioid Receptor” (J Med Chem, 2016).
